Results: ChEMBL document CHEMBL3804753, “Substituted quinolines as noncovalent proteasome inhibitors” (Bioorg Med Chem, 2016)

How the values were obtained:
[1] = target: T1, Proteasome Macropain subunit MB1 (Homo sapiens, UniProt P28074); assay: Inhibition of human 20S proteasome chymotryptic-like activity using Suc-LLVY-AMC as substrate measured for 30 mins by fluorescence assay
T1 sequence (P28074 whole entry): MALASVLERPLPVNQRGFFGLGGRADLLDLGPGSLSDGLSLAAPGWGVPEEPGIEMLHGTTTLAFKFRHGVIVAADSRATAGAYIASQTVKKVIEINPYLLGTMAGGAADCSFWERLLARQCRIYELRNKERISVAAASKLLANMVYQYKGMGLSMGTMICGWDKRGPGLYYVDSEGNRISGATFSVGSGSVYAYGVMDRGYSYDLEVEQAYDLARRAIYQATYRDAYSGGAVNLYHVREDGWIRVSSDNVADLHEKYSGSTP
Outline: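 Purified human 20S proteasome (1 nM) in 50 mM Tris-HCl pH 7.5 with 0.03% SDS and 50 μM fluorogenic substrate (Suc-LLVY-AMC for CT-L, Z-ARR-AMC for T-L, Z-LLE-AMC for casp-L), 37 °C. Maximum fluorescence increase per minute gave specific activity; IC50 taken from the linear portion of the curves.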

[2] = target: T1, Proteasome Macropain subunit MB1; assay: Inhibition of human 20S proteasome chymotryptic-like activity using Suc-LLVY-AMC as substrate assessed as fluorescence quinching control by fluorescence assay
[3] = Inhibition of human 20s proteasome in human TNFalpa stimulated NF-kappaB-luc expressing HeLa cells assessed as suppression of NF-kappaB mediated gene expression preincubated for 30 min followed by TNFalpha stimulation measured after 8 hrs by steady-Glo luciferase assay; assay type: cell-based
Outline: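 HeLa NF-κB-luc cells were seeded in DMEM with 5% FBS and hygromycin B. After 24 h the medium was swapped for serum-free DMEM with antibiotics. Cells were pretreated 30 min at 37 °C, 5% CO2 with compound (final 50, 25, 12.5, 6.25, 3.13, 1.56 μM), vehicle 1% DMSO, or 50 μM MG-132 as positive control. TNF-α (25 ng/mL final) was then added for 8 h. Firefly luciferase was read by Steady-Glo, normalized to TNF-α stimulation. Average of 2 independent experiments.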

**Q.** For CN(C)c1ccc2ncc(C(C)(C)C)cc2c1, which IC50 [1] is on record?
**A.** The IC50 was > 25 µM.

**Q.** For Cc1nc2ccccc2cc1C1=CCCCC1, which IC50 [1] is on record?
**A.** Its IC50 is > 25 µM.

**Q.** For Cc1nc2ccc(Br)cc2cc1-c1ccccc1, which IC50 [1] is on record?
**A.** The IC50 was > 25 µM.

**Q.** With COc1ccc2nc(C)c(C3=CCCCC3)cc2c1 as the molecule, how does the IC50 [1] read?
**A.** Its IC50 is > 25 µM.

**Q.** For Cc1nc2ccc(F)cc2cc1C1=CCCCC1, which IC50 [1] is on record?
**A.** Its IC50 is > 25 µM.

**Q.** For Cc1nc2ccc(N3CCCCC3)cc2cc1C1=CCCCC1, which IC50 [1] is on record?
**A.** The IC50 was 5.4 µM.

**Q.** Which IC50 [1] does the source give for Cc1nc2ccc(C(C)C)cc2cc1-c1ccccc1 here?
**A.** The IC50 was > 25 µM.

**Q.** Which IC50 [1] does the source give for Cc1ccc2ccccc2n1 [QUINALDINE] here?
**A.** Its IC50 is > 25 µM.

**Q.** For c1ccc(-c2cnc3ccccc3c2)cc1, which IC50 [1] is on record?
**A.** The IC50 was > 25 µM.

**Q.** Which IC50 [1] does the source give for Cc1nc2cc(Br)cc(Br)c2cc1C1=CCCCC1 here?
**A.** The IC50 was > 25 µM.

**Q.** With C=C(C)c1cc2c(C)cc(C)cc2nc1CC as the molecule, how does the IC50 [1] read?
**A.** Its IC50 is > 25 µM.

**Q.** With Cc1nc2cc(Cl)cc(Cl)c2cc1C1=CCCCC1 as the molecule, how does the IC50 [1] read?
**A.** Its IC50 is > 25 µM.

**Q.** For Cc1nc2ccc(N3CCOCC3)cc2cc1C1=CCCCC1, which IC50 [1] is on record?
**A.** Its IC50 is 9.1 µM.

**Q.** Which IC50 [1] does the source give for Cc1nc2ccc(Cl)cc2cc1C1=CCCCC1 here?
**A.** The IC50 was > 25 µM.

**Q.** For Cc1cnc2ccccc2c1, which IC50 [1] is on record?
**A.** The IC50 was > 25 µM.

**Q.** For CCCCc1ccc2cc(N(C)C)ccc2n1, which IC50 [1] is on record?
**A.** Its IC50 is > 25 µM.

**Q.** For Cc1cc(C)c2cc(-c3ccccc3)c(-c3ccccc3)nc2c1, which IC50 [1] is on record?
**A.** The IC50 was > 25 µM.

**Q.** Which results are given for CN(C)c1ccc2nc(-c3ccccc3)c(-c3ccccc3)cc2c1?
**A.** IC50 [1]: > 25 µM; IC50 [2]: 2.3 µM

**Q.** Which IC50 [3] does the source give for Cc1cc(C)c2cc(C3=CCCCC3)c(C)nc2c1 here?
**A.** The IC50 was 12.1 µM.
